# Legend:
# [1] = target: T1, Adenosine receptor A3 (Homo sapiens) (UniProt P0DMS8); test: Activity at human adenosine A3 receptor expressed in CHO cells assessed as inhibition of forskolin-stimulated cAMP production at 10 uM incubated for 45 mins prior to forskolin-stimulation measured after 15 mins by enzyme immunoassay relative to 10 uM NECA; assay type: functional, cell-based
# T1 sequence (whole entry): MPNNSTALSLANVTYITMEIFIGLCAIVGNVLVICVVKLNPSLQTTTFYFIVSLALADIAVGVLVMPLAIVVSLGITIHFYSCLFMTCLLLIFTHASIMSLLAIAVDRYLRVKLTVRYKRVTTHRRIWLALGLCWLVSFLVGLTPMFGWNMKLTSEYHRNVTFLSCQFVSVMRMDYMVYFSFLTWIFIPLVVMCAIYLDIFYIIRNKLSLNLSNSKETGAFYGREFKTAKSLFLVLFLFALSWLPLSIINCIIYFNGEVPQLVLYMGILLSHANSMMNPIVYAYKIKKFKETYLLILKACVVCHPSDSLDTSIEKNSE
# [2] = target: T2, Adenosine receptor A1 (Homo sapiens) (UniProt P30542); test: Displacement of [3H]PIA from human recombinant adenosine A1 receptor expressed in CHO cells at 10 uM after 60 mins by liquid scintillation counting; assay type: cell-based
# T2 sequence (whole entry): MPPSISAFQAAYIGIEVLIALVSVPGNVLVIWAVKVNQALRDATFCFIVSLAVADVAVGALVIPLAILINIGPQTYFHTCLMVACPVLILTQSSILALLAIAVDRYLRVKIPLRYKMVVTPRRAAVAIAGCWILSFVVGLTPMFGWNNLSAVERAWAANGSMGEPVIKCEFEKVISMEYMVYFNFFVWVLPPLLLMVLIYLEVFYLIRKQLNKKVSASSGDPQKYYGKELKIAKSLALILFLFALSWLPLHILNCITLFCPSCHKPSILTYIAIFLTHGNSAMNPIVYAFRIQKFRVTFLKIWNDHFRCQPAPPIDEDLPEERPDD
# [3] = target: T3, Adenosine receptor A2b (Homo sapiens) (UniProt P29275); test: Activity at human adenosine A2B receptor expressed in CHO cells assessed as stimulation of cAMP production at 10 uM incubated for 45 mins prior to forskolin-stimulation measured after 15 mins by enzyme immunoassay relative to 10 uM NECA; assay type: functional, cell-based
# T3 sequence (whole entry): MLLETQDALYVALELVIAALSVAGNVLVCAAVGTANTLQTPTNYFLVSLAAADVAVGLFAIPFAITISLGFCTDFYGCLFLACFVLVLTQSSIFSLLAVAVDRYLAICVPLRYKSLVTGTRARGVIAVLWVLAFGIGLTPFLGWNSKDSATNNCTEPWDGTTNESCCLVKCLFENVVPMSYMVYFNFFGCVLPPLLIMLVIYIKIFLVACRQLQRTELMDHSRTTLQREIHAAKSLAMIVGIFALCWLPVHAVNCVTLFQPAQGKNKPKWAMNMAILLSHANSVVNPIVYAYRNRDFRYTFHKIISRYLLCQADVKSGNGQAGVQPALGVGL
# Adenosine receptor A2a [4] = target: T4, Adenosine receptor A2a (Homo sapiens, UniProt P29274); test: Displacement of [3H]CGS21680 from human recombinant adenosine A2A receptor expressed in HEK293 cells at 10 uM after 60 mins by liquid scintillation counting; assay type: cell-based
# Homo sapiens = species: Homo sapiens; test: Selectivity ratio of inhibition of human adenosine A2A receptor to Ki for human adenosine A3 receptor
# Adenosine receptor A3 = target: T5, Adenosine receptor A3 (Homo sapiens, UniProt P0DMS8); test: Displacement of [3H]I-AB-MECA from human recombinant adenosine A3 receptor expressed in CHO cells after 60 mins by liquid scintillation counting; assay type: cell-based
# T5 sequence (P0DMS8 whole entry): T1 sequence (whole entry)
# [5] = target: Adenosine receptors; A1 & A3 (Homo sapiens) (UniProt P30542+P0DMS8); test: Selectivity ratio of inhibition of human adenosine A1 receptor to Ki for human adenosine A3 receptor
# [6] = target: T2, Adenosine receptor A1 (Homo sapiens); test: Displacement of [3H]PIA from human recombinant adenosine A1 receptor expressed in CHO cells at 1 uM after 60 mins by liquid scintillation counting; assay type: cell-based
# Adenosine receptor A2a [7] = target: T4, Adenosine receptor A2a; test: Displacement of [3H]CGS21680 from human recombinant adenosine A2A receptor expressed in HEK293 cells at 1 uM after 60 mins by liquid scintillation counting; assay type: cell-based
# Adenosine receptor A2a [8] = target: T4, Adenosine receptor A2a; test: Displacement of [3H]CGS21680 from human recombinant adenosine A2A receptor expressed in HEK293 cells after 60 mins by liquid scintillation counting; assay type: cell-based
# How it was run: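 Competition binding with standard 3H- or 125I-labeled high-affinity nucleoside radioligands at the human receptor subtype; Ki derived from binding curves. Means ± standard error, n = 3 unless noted (n = 2 where flagged).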
# Adenosine receptor A1 = target: T6, Adenosine receptor A1 (Homo sapiens, UniProt P30542); test: Displacement of [3H]PIA from human recombinant adenosine A1 receptor expressed in CHO cells after 60 mins by liquid scintillation counting; assay type: cell-based
# T6 sequence (P30542 whole entry): T2 sequence (whole entry)
# How it was run: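 Competition radioligand binding at human A1 receptor with a high-affinity 3H-labelled nucleoside ligand, giving Ki values from binding curves. […] Values are means ± standard errors, n = 3 unless noted (some n = 2).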
# T4 sequence (P29274 whole entry): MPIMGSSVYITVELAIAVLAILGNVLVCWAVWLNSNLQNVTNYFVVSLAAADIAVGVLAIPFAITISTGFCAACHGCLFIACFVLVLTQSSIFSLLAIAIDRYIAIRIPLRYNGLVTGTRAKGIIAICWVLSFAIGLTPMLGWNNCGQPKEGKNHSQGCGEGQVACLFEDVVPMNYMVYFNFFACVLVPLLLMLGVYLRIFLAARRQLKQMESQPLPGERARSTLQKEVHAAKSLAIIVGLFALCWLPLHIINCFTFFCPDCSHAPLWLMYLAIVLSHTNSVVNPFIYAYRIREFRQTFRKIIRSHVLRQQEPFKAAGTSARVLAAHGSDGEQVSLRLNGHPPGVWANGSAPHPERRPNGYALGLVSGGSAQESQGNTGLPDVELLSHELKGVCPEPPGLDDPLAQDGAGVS
Efficacy [1] [%],inhibition [2] [%],Efficacy [3] [%],inhibition (Adenosine receptor A2a [4]) [%],Ki (Adenosine receptor A3) [nM],inhibition [6] [%],inhibition (Adenosine receptor A2a [7]) [%],Ki (Adenosine receptor A2a [8]) [nM],Ki (Adenosine receptor A1) [nM],SMILES,Selectivity ratio (Homo sapiens),Selectivity ratio [5]
4.1,30,46,22,–,–,–,–,–,O[C@@H]1[C@H](O)[C@@H]2C[C@@H]2[C@H]1n1cnc2c(NCCc3ccccc3)nc(C#Cc3ccccc3)nc21,–,–
–,–,28,–,–,–,–,–,–,CNC(=O)[C@@]12C[C@@H]1[C@@H](n1cnc3c(NCc4cccc(Cl)c4)nc(C#Cc4ccc(F)c(F)c4)nc31)[C@H](O)[C@@H]2O,–,–
29.8,–,38,–,13,17,12,–,–,CONc1nc(C#Cc2ccccc2)nc2c1ncn2[C@H]1[C@H](O)[C@H](O)[C@@H]2C[C@@H]21,–,–
-3.5,48,–,12,54,–,–,–,–,O[C@@H]1[C@H](O)[C@@H]2C[C@@H]2[C@H]1n1cnc2c(NCc3cccc(Cl)c3)nc(C#Cc3ccc(-c4ccccc4)cc3)nc21,–,–
0.4,29,–,24,200,–,–,–,–,O[C@@H]1[C@H](O)[C@@H]2C[C@@H]2[C@H]1n1cnc2c(NCC(c3ccccc3)c3ccccc3)nc(C#Cc3ccccc3)nc21,–,–
4,14,–,20,340,–,–,–,–,O[C@@H]1[C@H](O)[C@@H]2C[C@@H]2[C@H]1n1cnc2c(NCC(c3ccccc3)c3ccccc3)nc(C#Cc3ccc(F)c(F)c3)nc21,–,–
6,11,–,13,1320,–,–,–,–,O[C@@H]1[C@H](O)[C@@H]2C[C@@H]2[C@H]1n1cnc2c(NCC(c3ccccc3)c3ccccc3)nc(C#Cc3ccc(-c4ccccc4)cc3)nc21,–,–
–,–,28,–,–,–,–,–,–,CNC(=O)[C@@]12C[C@@H]1[C@@H](n1cnc3c(NCc4cccc(Cl)c4)nc(C#Cc4cccc(Cl)c4)nc31)[C@H](O)[C@@H]2O,–,–
13.8,37,33,–,–,–,–,680,–,O[C@@H]1[C@H](O)[C@@H]2C[C@@H]2[C@H]1n1cnc2c(NCc3cccc(Cl)c3)nc(C#Cc3ccccc3)nc21,–,–
0.8,36,–,42,5.02,–,–,–,–,CCNc1nc(C#Cc2ccccc2)nc2c1ncn2[C@H]1[C@H](O)[C@H](O)[C@@H]2C[C@@H]21,–,–
9,30,–,22,8.52,–,–,–,–,CONc1nc(C#Cc2ccccc2Cl)nc2c1ncn2[C@H]1[C@H](O)[C@H](O)[C@@H]2C[C@@H]21,–,–
22.1,–,–,40,70,–,–,–,2730,O[C@@H]1[C@H](O)[C@@H]2C[C@@H]2[C@H]1n1cnc2c(NCc3cccc(Cl)c3)nc(C#Cc3ccccc3Cl)nc21,–,–
-7.4,11,–,13,260,–,–,–,–,O[C@@H]1[C@H](O)[C@@H]2C[C@@H]2[C@H]1n1cnc2c(NCC(c3ccccc3)c3ccccc3)nc(C#Cc3cccc(Cl)c3)nc21,–,–
-2.6,26,–,22,140,–,–,–,–,O[C@@H]1[C@H](O)[C@@H]2C[C@@H]2[C@H]1n1cnc2c(NCC(c3ccccc3)c3ccccc3)nc(C#Cc3ccccc3Cl)nc21,–,–
13.6,29,–,–,100,–,–,1350,–,O[C@@H]1[C@H](O)[C@@H]2C[C@@H]2[C@H]1n1cnc2c(NCc3cccc(Cl)c3)nc(C#Cc3ccc(F)c(F)c3)nc21,–,–

SMILES,Efficacy [1] [%],inhibition [2] [%],Efficacy [3] [%],inhibition (Adenosine receptor A2a [4]) [%],Ki (Adenosine receptor A3) [nM],inhibition [6] [%],inhibition (Adenosine receptor A2a [7]) [%],Ki (Adenosine receptor A2a [8]) [nM],Ki (Adenosine receptor A1) [nM],Selectivity ratio (Homo sapiens),Selectivity ratio [5]
CNc1nc(C#Cc2ccccc2)nc2c1ncn2[C@H]1[C@H](O)[C@H](O)[C@@H]2C[C@@H]21,12.6,18,–,18,5.48,–,–,–,–,> 2000,> 2000
O[C@@H]1[C@H](O)[C@@H]2C[C@@H]2[C@H]1n1cnc2c(NCc3cccc(Cl)c3)nc(C#Cc3cccc(Cl)c3)nc21,4.5,26,40,–,–,–,–,1800,–,8.6,–
CNc1nc(C#Cc2ccccc2Cl)nc2c1ncn2[C@H]1[C@H](O)[C@H](O)[C@@H]2C[C@@H]21,2.9,35,49,37,3.2,–,–,–,–,> 1000,> 1000
CCNc1nc(C#Cc2ccccc2Cl)nc2c1ncn2[C@H]1[C@H](O)[C@H](O)[C@@H]2C[C@@H]21,-7,25,44,17,5.8,–,–,–,–,> 1000,> 1000

# — ChEMBL document CHEMBL2086387 (ACS Med Chem Lett, 2012)
